Among the data in ChEMBL document CHEMBL1123079, “Synthesis and biological activity of a novel adenosine analogue, 3-beta-D-ribofuranosylthieno[2,3-d]pyrimidin-4-one” (1985) are Concentration and Control values, retold here.

The test system of assay [1] is L1210. As to the kind of experiment: The concentration required to inhibit the growth of L-1210 leukemic cells was evaluated; 1E-3 to 1E-4. The format is functional, cell-based. The settings on record: Mus musculus.
Assay [2] relates to L1210. Put plainly: The concentration requiredi (cytidine+2'deoxycytidine) to inhibit the growth of L-1210 leukemic cells was evaluated. The note with it: Mus musculus. The format is functional, cell-based.
Assay [3] has as its system L1210. Put plainly: The concentration required (hypoxanthine+uridine) to inhibit the growth of L-1210 leukemic cells was evaluated; 2E-4 to 2E-5. The format is functional, cell-based. The settings on record: Mus musculus.
Assay [4] has as its system L1210. As to the kind of experiment: The concentration required to inhibit the growth of L-1210 leukemic cells was evaluated; 1E-4 to 1E-5. The format is functional, cell-based. The note with it: Mus musculus.
The subject of assay [5] is L1210. Put plainly: The compound was tested for inhibition of L-1210 leukemic cell growth at 5 x 10 e-5 M along with 10e-5 M adenine. Details: scale not given: the % may be the effect or the level left. The format is functional, Mus musculus. Put shortly: (§1)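 L-1210 cells were held in static suspension in Fischer's medium with test compound at 5 × 10^-5 M plus either 10^-5 M adenine or 10^-5 M adenosine. Cell numbers were counted, and the rate of increase over the first 24 h was taken as the initial growth rate, given as % of untreated control. Values are means, n = 2.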

Assay [6] relates to L1210. Put plainly: The compound was tested for inhibition of L-1210 leukemic cell growth at 5 x 10 e-5 M along with 10e-5 M adenosine. The format is functional, Mus musculus. Details: scale not given: the % may be the effect or the level left. In outline: as §1
Assay [7] concerns L1210. Put plainly: The compound was tested for inhibition of L-1210 leukemic cell growth at 10 e-4 M along with 10e-5 M adenine. The format is functional, Mus musculus. Details: scale not given: the % may be the effect or the level left. Put shortly: (§2)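 Static suspension cultures of murine L-1210 leukemic cells were grown in Fischer's medium with test compound at 10^-4 M plus 10^-5 M adenine or 10^-5 M adenosine. Read-out was the initial growth rate, the increase in cell number during the first 24 h of incubation, relative to untreated control cells (%).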

The test system of assay [8] is L1210. Put plainly: The compound was tested for inhibition of L-1210 leukemic cell growth at 10 e-4 M. The format is functional, Mus musculus. Details: scale not given: the % may be the effect or the level left. Put shortly: (§3)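 Murine L-1210 leukemic cells were grown in static suspension culture in Fischer's medium. Test compound was added at 5 × 10^-5 or 10^-4 M alone. Initial growth rate is the rate of increase in cell number over the first 24 h of incubation, expressed as % of untreated control. Values are mean (±SD), n = 5.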

In assay [9] the test system is L1210. Put plainly: The compound was tested for inhibition of L-1210 leukemic cell growth at 10 e-4 M along with 10e-5 M adenosine. The format is functional, Mus musculus. Details: scale not given: the % may be the effect or the level left. In outline: as §2
In assay [10] the test system is L1210. Put plainly: The compound was tested for inhibition of L-1210 leukemic cell growth at 5 x 10 e-5 M. Details: scale not given: the % may be the effect or the level left. The format is functional, Mus musculus. Put shortly: as §3
The test system of assay [11] is L1210. Put plainly: The concentration required to inhibit the growth of L-1210 leukemic cells was evaluated; 1E-4 to 5E-4. The format is functional, cell-based. The note with it: Mus musculus.

`O=c1ccn([C@@H]2O[C@H](CO)[C@@H](O)[C@H]2O)c(=O)[nH]1` came in with a Concentration in [1] of 1 mM.
With `Nc1ccn([C@@H]2O[C@H](CO)[C@@H](O)[C@H]2O)c(=O)n1`, the Concentration in assay [1] is 1 mM; in assay [2], 100 µM.
`Cc1cn([C@H]2C[C@H](O)[C@@H](CO)O2)c(=O)[nH]c1=O`: the Concentration in [3] turned out to be 200 µM; in assay [4], 100 µM.
Turning to `O=c1c2ccsc2ncn1C1O[C@H](CO)[C@@H](O)[C@H]1O` (some centres not stated), the Control in assay [5] is reported as 52%; in assay [6], 57%; in assay [7] it was 25%; in assay [8] it was 16%; in assay [9], 50%; in assay [10], 32%.
As for `Nc1ccn([C@H]2C[C@H](O)[C@@H](CO)O2)c(=O)n1`, the Concentration in [11] turned out to be 100 µM.
